ChEMBL document CHEMBL4184148 (Bioorg Med Chem Lett, 2017)

Legend:
[1] = target: Calcium/calmodulin-dependent protein kinase type 1 (Homo sapiens) (UniProt Q14012); experiment: Binding affinity to wild-type human full length CAMK1 (M1 to L370 residues) expressed in Escherichia coli BL21 at 1 uM by Kinomescan method relative to control
[2] = target: Tyrosine-protein kinase Lyn (Homo sapiens) (UniProt P07948); experiment: Binding affinity to wild-type human partial length LYN (C219 to Q511 residues) expressed in Escherichia coli BL21 at 1 uM by Kinomescan method relative to control
[3] = target: Ephrin type-A receptor 3 (Homo sapiens) (UniProt P29320); experiment: Binding affinity to wild-type human partial length EPHA3 (D604 to K889 residues) expressed in Escherichia coli BL21 at 1 uM by Kinomescan method relative to control
[4] = target: Ephrin type-A receptor 7 (Homo sapiens) (UniProt Q15375); experiment: Binding affinity to wild-type human partial length EPHA7 (Y608 to S912 residues) expressed in Escherichia coli BL21 at 1 uM by Kinomescan method relative to control
[5] = target: Protein kinase C delta type (Homo sapiens) (UniProt Q05655); experiment: Binding affinity to wild-type human partial length PRKCD (Q328 to D676 residues) expressed in Escherichia coli BL21 at 1 uM by Kinomescan method relative to control
[6] = target: Serine/threonine-protein kinase pim-3 (Homo sapiens) (UniProt Q86V86); experiment: Binding affinity to wild-type human partial length PIM3 (G16 to A317 residues) expressed in Escherichia coli BL21 at 1 uM by Kinomescan method relative to control
[7] = target: Dual specificity protein kinase CLK2 (Homo sapiens) (UniProt P49760); experiment: Binding affinity to wild-type human partial length CLK2 (D144 to R498 residues) expressed in Escherichia coli BL21 at 1 uM by Kinomescan method relative to control
[8] = target: Mitogen-activated protein kinase kinase kinase 13 (Homo sapiens) (UniProt O43283); experiment: Binding affinity to wild-type human full length LZK (M1 to W966 residues) expressed in HEK293 cells at 1 uM by Kinomescan method relative to control; type: cell-based
In short: (§1)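 Run as one kinome-wide competition binding panel with each compound at a single fixed concentration. Results were plotted as a kinome-wide selectivity map.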

[9] = target: Ribosomal protein S6 kinase alpha-4 (Homo sapiens) (UniProt O75676); experiment: Binding affinity to wild-type human partial length N-terminal RPS6KA4 kinase domain 1 expressed in Escherichia coli BL21 at 1 uM by Kinomescan method relative to control
[10] = target: Dual specificity protein kinase CLK3 (Homo sapiens) (UniProt P49761); experiment: Binding affinity to wild-type human full length CLK3 (M1 to R490 residues) expressed in Escherichia coli BL21 at 1 uM by Kinomescan method relative to control; in short: as §1
[11] = test system: Epidermal growth factor receptor (Homo sapiens), P00533 [T790M]; experiment: Binding affinity to human partial length EGFR T790M mutant (R669 to G1022 residues) expressed in HEK293 cells at 1 uM by Kinomescan method relative to control; type: cell-based
[12] = target: Bromodomain-containing protein 4 (Homo sapiens, UniProt O60885); experiment: Inhibition of BRD4 (unknown origin) by AlphaScreen assay
HEK293 [13] = experiment: Cytotoxicity against human HEK293 cells assessed as reduction in cell viability up to 33.3 uM after 72 hrs by CellTiter-Glo assay relative to control; type: cell-based; settings: hek293, 72 h
In short: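 Cells were treated across a dose-response range for 72 h, and viability was read by CellTiter-Glo luminescence. Measurements were made in triplicate and reported with standard error.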

[14] = target: Rho-associated protein kinase 1 (Homo sapiens) (UniProt Q13464); experiment: Binding affinity to wild-type human partial length ROCK1 (M1 to R415 residues) expressed in HEK293 cells at 1 uM by Kinomescan method relative to control; type: cell-based
[15] = target: Mitogen-activated protein kinase kinase kinase 20 (Homo sapiens) (UniProt Q9NYL2); experiment: Binding affinity to wild-type human partial length ZAK (M1 to L331 residues) expressed in Escherichia coli BL21 at 1 uM by Kinomescan method relative to control
[16] = target: Protein kinase C epsilon type (Homo sapiens) (UniProt Q02156); experiment: Binding affinity to wild-type human partial length PRKCE (A378 to P737 residues) expressed in HEK293 cells at 1 uM by Kinomescan method relative to control; type: cell-based
[17] = target: Serine/threonine-protein kinase 24 (Homo sapiens) (UniProt Q9Y6E0); experiment: Binding affinity to wild-type human partial length MST3 (A30 to S311 residues) expressed in Escherichia coli BL21 at 1 uM by Kinomescan method relative to control
[18] = target: Hepatocyte growth factor receptor (Homo sapiens) (UniProt P08581); experiment: Binding affinity to wild-type human partial length MET (D1010 to S1367 residues) expressed in Escherichia coli BL21 at 1 uM by Kinomescan method relative to control
[19] = test system: Tyrosine-protein kinase ABL1 (Homo sapiens), P00519 [E255K]; experiment: Binding affinity to human phosphorylated ABL1 E255K mutant (S229 to K512 residues) expressed in HEK293 cells at 1 uM by Kinomescan method relative to control; type: cell-based
[20] = target: Serine/threonine-protein kinase Nek5 (Homo sapiens) (UniProt Q6P3R8); experiment: Binding affinity to wild-type human partial length NEK5 (M1 to M279 residues) expressed in Escherichia coli BL21 at 1 uM by Kinomescan method relative to control
[21] = target: Serine/threonine-protein kinase B-raf (Homo sapiens) (UniProt P15056); experiment: Binding affinity to wild-type human partial length BRAF (S429 to E741 residues) expressed in HEK293 cells at 1 uM by Kinomescan method relative to control; type: cell-based
[22] = target: Non-receptor tyrosine-protein kinase TYK2 (Homo sapiens) (UniProt P29597); experiment: Binding affinity to wild-type human partial length TYK2 JH1 catalytic domain (V877 to C1187 residues) expressed in HEK293 cells at 1 uM by Kinomescan method relative to control; type: cell-based
[23] = target: Cyclin-dependent kinase 11B (Homo sapiens) (UniProt P21127); experiment: Binding affinity to wild-type human partial length CDC2L1 (P353 to G692 residues) expressed in Escherichia coli BL21 at 1 uM by Kinomescan method relative to control
[24] = target: Serine/threonine-protein kinase PAK 6 (Homo sapiens) (UniProt Q9NQU5); experiment: Binding affinity to wild-type human partial length PAK6 (N298 to C681 residues) expressed in Escherichia coli BL21 at 1 uM by Kinomescan method relative to control
[25] = target: Serine/threonine-protein kinase Chk2 (Homo sapiens) (UniProt O96017); experiment: Binding affinity to wild-type human partial length CHEK2 (S253 to E574 residues) expressed in Escherichia coli BL21 at 1 uM by Kinomescan method relative to control
HEK293 [26] = experiment: Binding affinity to wild-type Mycobacterium tuberculosis partial length PKNB (M1 to G279 residues) expressed in HEK293 cells at 1 uM by Kinomescan method relative to control; type: cell-based

Calcium/calmodulin-dependent protein kinase type 1 (Homo sapiens), sequence (Q14012 whole entry, looked up, the tested form may be a part): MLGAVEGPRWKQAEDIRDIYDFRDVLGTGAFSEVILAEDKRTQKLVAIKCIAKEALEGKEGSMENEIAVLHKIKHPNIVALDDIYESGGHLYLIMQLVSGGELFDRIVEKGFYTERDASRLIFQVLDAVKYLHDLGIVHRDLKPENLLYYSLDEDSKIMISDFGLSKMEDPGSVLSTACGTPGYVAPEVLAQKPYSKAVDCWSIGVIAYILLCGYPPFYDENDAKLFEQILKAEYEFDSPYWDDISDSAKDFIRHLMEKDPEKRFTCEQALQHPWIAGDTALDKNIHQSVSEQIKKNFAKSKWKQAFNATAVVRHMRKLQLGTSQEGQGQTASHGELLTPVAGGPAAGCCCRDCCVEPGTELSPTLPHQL
Dual specificity protein kinase CLK3 (Homo sapiens), sequence (P49761 whole entry, looked up, the tested form may be a part): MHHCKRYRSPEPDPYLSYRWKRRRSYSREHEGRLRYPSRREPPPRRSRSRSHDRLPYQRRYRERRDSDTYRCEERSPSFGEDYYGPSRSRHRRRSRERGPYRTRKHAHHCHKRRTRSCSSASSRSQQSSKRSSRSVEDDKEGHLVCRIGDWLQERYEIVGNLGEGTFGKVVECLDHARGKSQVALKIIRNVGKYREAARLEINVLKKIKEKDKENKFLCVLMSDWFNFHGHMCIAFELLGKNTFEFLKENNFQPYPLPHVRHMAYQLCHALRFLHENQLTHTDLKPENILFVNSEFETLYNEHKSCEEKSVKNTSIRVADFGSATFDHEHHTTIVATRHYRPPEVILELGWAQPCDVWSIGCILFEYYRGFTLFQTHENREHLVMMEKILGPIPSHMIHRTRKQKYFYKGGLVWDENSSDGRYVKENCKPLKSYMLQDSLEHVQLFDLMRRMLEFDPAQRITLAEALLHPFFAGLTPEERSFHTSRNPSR
Rho-associated protein kinase 1 (Homo sapiens), sequence (Q13464 2-1354 limits assumed): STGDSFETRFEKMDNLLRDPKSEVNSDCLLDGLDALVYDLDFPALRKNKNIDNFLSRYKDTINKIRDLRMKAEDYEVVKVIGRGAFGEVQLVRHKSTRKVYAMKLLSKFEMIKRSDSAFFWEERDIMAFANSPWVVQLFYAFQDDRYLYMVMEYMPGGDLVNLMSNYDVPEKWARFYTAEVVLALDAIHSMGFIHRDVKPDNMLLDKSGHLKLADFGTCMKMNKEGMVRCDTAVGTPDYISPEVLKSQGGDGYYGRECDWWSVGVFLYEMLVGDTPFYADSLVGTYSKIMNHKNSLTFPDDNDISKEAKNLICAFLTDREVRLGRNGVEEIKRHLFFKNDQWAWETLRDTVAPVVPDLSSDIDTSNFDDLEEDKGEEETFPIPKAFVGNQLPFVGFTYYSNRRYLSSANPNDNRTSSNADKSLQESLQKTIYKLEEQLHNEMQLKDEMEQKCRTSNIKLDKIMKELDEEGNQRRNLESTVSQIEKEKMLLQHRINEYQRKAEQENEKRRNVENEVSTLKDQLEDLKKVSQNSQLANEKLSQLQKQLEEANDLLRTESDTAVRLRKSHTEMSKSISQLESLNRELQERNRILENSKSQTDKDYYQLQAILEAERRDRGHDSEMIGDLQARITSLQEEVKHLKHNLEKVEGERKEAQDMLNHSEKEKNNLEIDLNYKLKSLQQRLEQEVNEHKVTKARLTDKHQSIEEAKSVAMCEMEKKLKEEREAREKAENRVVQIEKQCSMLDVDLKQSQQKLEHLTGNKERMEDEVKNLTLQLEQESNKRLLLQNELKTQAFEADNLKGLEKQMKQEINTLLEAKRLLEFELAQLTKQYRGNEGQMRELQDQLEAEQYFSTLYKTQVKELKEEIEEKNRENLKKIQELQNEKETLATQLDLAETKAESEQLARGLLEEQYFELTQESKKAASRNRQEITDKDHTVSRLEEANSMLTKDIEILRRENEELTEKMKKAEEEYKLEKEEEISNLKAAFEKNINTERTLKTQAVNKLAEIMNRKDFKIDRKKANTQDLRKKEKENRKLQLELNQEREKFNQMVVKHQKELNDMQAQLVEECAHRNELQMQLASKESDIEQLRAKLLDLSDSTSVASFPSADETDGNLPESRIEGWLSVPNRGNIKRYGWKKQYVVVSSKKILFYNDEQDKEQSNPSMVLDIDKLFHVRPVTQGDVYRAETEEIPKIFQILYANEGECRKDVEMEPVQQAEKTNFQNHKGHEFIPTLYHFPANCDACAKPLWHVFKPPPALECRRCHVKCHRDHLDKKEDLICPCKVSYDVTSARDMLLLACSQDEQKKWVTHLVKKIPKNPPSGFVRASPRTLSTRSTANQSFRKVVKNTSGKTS
Protein kinase C epsilon type (Homo sapiens), sequence (Q02156 whole entry, the tested form may be a part): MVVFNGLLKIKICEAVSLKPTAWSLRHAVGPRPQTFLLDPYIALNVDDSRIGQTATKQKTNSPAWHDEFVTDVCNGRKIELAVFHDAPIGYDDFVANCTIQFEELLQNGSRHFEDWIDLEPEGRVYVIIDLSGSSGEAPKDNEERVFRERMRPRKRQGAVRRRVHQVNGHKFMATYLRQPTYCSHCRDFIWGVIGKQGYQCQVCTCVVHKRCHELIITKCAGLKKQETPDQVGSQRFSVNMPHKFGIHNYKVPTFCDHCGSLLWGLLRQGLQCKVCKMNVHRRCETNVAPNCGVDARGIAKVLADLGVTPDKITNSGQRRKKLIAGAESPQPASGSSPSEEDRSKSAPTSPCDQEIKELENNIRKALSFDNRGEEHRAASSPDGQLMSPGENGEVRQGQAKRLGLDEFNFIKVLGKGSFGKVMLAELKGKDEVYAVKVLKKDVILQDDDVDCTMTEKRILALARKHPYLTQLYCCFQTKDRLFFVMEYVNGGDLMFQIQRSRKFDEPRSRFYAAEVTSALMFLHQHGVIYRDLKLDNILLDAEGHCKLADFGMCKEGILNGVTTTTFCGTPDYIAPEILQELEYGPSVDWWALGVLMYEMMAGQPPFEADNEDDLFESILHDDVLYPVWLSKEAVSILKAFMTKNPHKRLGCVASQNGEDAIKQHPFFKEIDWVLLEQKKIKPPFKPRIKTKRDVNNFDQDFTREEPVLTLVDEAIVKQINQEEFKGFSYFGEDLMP
Mitogen-activated protein kinase kinase kinase 20 (Homo sapiens), sequence (Q9NYL2 2-800 limits assumed): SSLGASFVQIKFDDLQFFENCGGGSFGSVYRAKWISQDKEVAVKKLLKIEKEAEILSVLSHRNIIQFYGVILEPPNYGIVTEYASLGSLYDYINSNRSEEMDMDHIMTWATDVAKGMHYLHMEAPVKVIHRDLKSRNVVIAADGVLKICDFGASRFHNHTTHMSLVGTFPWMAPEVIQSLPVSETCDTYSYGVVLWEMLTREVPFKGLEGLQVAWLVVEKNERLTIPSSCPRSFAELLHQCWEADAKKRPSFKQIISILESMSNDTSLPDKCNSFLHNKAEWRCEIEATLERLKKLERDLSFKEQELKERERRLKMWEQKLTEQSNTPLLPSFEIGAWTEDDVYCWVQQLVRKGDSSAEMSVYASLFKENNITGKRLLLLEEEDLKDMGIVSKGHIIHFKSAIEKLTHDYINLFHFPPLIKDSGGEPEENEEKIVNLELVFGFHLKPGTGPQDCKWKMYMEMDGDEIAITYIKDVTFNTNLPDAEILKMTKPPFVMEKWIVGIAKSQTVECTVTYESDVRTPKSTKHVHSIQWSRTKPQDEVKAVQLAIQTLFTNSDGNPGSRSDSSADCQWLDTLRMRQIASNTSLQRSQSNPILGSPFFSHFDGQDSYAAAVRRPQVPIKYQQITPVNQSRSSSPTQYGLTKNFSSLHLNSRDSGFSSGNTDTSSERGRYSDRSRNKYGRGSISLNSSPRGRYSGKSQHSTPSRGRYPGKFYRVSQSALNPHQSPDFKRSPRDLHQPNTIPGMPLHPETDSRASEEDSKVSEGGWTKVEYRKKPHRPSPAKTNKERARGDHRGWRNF
Serine/threonine-protein kinase B-raf (Homo sapiens), sequence (P15056 whole entry, the tested form may be a part): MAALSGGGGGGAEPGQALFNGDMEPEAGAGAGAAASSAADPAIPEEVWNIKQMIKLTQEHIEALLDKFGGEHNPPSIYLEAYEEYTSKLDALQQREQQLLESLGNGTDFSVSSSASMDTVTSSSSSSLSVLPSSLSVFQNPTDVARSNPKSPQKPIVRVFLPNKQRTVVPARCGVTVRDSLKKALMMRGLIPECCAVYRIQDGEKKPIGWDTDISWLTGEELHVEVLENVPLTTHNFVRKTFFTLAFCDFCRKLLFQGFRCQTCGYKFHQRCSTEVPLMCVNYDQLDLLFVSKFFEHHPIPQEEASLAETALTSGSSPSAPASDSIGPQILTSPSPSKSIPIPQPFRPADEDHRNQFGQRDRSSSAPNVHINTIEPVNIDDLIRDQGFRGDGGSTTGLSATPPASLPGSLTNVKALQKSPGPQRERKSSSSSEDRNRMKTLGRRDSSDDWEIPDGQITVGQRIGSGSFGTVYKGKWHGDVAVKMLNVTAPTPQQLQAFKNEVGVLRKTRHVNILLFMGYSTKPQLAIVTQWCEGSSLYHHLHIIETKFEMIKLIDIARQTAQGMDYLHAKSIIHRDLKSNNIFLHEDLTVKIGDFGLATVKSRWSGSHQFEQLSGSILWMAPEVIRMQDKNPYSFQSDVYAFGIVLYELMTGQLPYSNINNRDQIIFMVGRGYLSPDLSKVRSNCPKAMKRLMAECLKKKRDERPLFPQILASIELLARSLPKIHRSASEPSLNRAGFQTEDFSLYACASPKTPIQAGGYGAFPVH

SMILES | Activity [1] | Activity [2] | Activity [3] | Activity [4] | Activity [5] | Activity [6] | Activity [7] | Activity [8] | Activity [9] | Activity [10] | Activity [11] | IC50 [12] | Activity (HEK293 [13]) | Activity [14] | Activity [15] | Activity [16] | Activity [17] | Activity [18] | Activity [19] | Activity [20] | further results
CCC(=O)Nc1ccc(C(=O)Nc2ccc(Nc3ncc4c(n3)N(C)c3ccc(C)cc3C(=O)N4C)cc2)cc1 | 90% | 97% | 99% | 86% | 84% | 82% | 88% | 82% | 95% | 91% | 78% | 34 µM | 50% | 72% | 85% | 100% | 100% | 90% | 60% | 86% | Activity [21]: 100%; Activity [22]: 58%; Activity [23]: 100%; Activity [24]: 94%; Activity [25]: 95%; Activity (HEK293 [26]): 68%
C=CC(=O)Nc1ccc(C(=O)Nc2ccc(Nc3ncc4c(n3)N(C)c3ccc(C)cc3C(=O)N4C)cc2)cc1 | 88% | 97% | 100% | 94% | 97% | 100% | 99% | 87% | 100% | 89% | 79% | 37 µM | 50% | 100% | 100% | 87% | 100% | 100% | 77% | 100% | Activity [21]: 100%; Activity [22]: 73%; Activity [23]: 97%; Activity [24]: 91%; Activity [25]: 97%; Activity (HEK293 [26]): 94%
